TRPC6 inh = mouse TRPC6 channel inhibition. Q61143. HEK293-TRPC6, membrane potential dye, ACh-evoked depolarization; hits give low values. B-score at 10 µM. 1.1% of 310,000 active;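 active means B-score under library mean minus 3 SD, initial fluorescence not abnormally high, positive integrated signal ratio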;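 further: B-score derived from integrated fluorescence ratio over the kinetic read; more negative B-score means stronger inhibition of depolarization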
TRPC4 inh = inhibitors of mouse TRPC4 channel. Q9QUQ5. HEK293 TRPC4beta/mu-opioid, DAMGO-evoked Fluo4 calcium flux; hits give low values. B-score at 10 µM. 0.39% of 300,000 active;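 active means B-score over 3 SD under the library average, no early fluorescence shift, positive overall ratio signal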
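Assay system: HEK293 cells with stable TRPC4beta plus mu-opioid receptor expression. Dosing: single dose. Measured by: Fluo4 Ca2+ flux fluorescence. Also added: DAMGO in two steps, submaximal then maximal. Read-out: B score from integrated Fluo4 fluorescence ratio.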
TRPC6 activator = activates the mouse TRPC6 cation channel; Q61143; HEK293-TRPC6 membrane potential dye fluorescence; hits give high values; B-score at 10 µM; 0.13% of 310,000 active; AID 2550;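 active means B-score of the integrated fluorescence ratio above library mean plus 3 SD, and starting fluorescence ratio within library mean plus 5 SD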;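 further: higher score means more depolarization so channel activation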
TRPC4 agonist = activators of mouse TRPC4 channel. Q9QUQ5. HEK293 TRPC4beta/mu-opioid, Fluo4 calcium fluorescence; hits give high values. B-score at 10 µM. 0.49% of 310,000 active;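 active means B-score above 5 SD of library B-scores, and initial fluorescence ratio not above library mean plus 5 SD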;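 further: positive B-score marks a calcium rise read as TRPC4 activation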
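Material: TRPC4beta and mu-opioid receptor HEK293 stable cells | Incubation: 45 min room-temperature Fluo4 loading, 110 s read | Detection: Kinetic Fluo4 calcium fluorescence | Measure: Integrated baseline-normalised fluorescence ratio, converted to per-well B score | Benchmarks: Low control buffer alone, high control maximal DAMGO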
TRPC4 PAM = TRPC4 (mouse) allosteric potentiation | Q9QUQ5 | HEK293 TRPC4beta/mu-opioid, DAMGO EC20, Fluo-4 Ca2+ flux; hits give high values | B-score at 10 µM | 0.42% of 310,000 active;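 active means B-score of calcium response area above 5 SD of library B-scores, with initial fluorescence ratio within 5 SD of library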;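 further: B-score of integrated fluorescence ratio over time as area under calcium response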
* hit, by the source's call; i = inactive; . = no result given. A selection: hits, their analogues and other compounds. The true share with any hit is near 2.3%.

SMILES	TRPC6 inh	TRPC4 inh	TRPC6 activator	TRPC4 agonist	TRPC4 PAM
CC(=O)/C=C(\C)N=Nc1c(O)[nH]c2ccccc12	i	i	i	i	i
COc1ccccc1CNC(=O)CN(C)S(=O)(=O)c1ccc(F)cc1	i	i	i	i	i
COc1ccccc1N1CCN(C(=O)c2cc(C(C)(C)C)oc2C)CC1	i	i	i	i	i
CN(C)S(=O)(=O)c1ccc(C(=O)Nc2nnc(-c3cccs3)o2)cc1	i	i	i	i	i
COc1ccccc1CNC(=O)CCNC(=O)N1CC(=O)Nc2ccccc21	i	i	i	i	i
O=S(=O)(NCc1cc(-c2ccccc2Cl)no1)c1ccc(Cl)cc1	i	i	i	i	10*
CC(C)(C)OC1NS(=O)(=O)OCC1NCOC(Cl)(Cl)Cl (stereo not drawn)	i	i	i	i	i
Cc1cc(/C=C2/C(=O)N(C)C(=S)N2C)ccc1N1CCCC1	i	i	i	i	i
Cc1ccc(S(=O)(=O)NC(=O)Nc2ccc(C)cn2)cc1	i	i	i	i	i
O=C(Nc1cccc(Cl)c1)c1cnn2cccnc12	i	.	i	i	34*
Cc1ccc(NC(=O)NC(=O)CN2C(=O)NC3(CCCCCCC3)C2=O)c(C)c1	-5.6*	i	i	i	i
COc1ccc(Cc2nnc(NC(=O)c3ccccc3F)s2)cc1	i	i	i	i	i
CCCN(CCC)CCCNC(=O)c1cn(CC)c2ccc(S(=O)(=O)N3CCOCC3)cc2c1=O	i	i	i	45*	i
Cc1occc1C(=O)NC1CCCN(Cc2ccc(Cl)cc2)C1 (stereo not drawn)	i	i	i	62*	i
CCN(CC)S(=O)(=O)c1cccc(C(=O)NCC(c2ccccc2)N(C)C)c1 (stereo not drawn)	i	i	i	79*	i
CCOc1ccccc1NC(=O)CSc1nc2[nH]ncc2c(=O)[nH]1	i	i	i	i	i
Cc1ccc(-n2nc3cc(C)c(N)cc3n2)cc1	i	i	i	i	i
CCOC(=O)c1sc2nc(CC(=O)OC)nc(NCc3ccc(F)cc3)c2c1C	i	-9*	i	98*	i
Cc1[nH]c2ccc(C(=O)OC(C)C(=O)N(C)c3ccccc3)cc2c1C (stereo not drawn)	i	-7*	i	i	i
O=C(CCCCCNC(=O)N1CCn2c1nc1ccccc12)NCc1ccc(F)cc1	i	i	i	i	i
NC(=O)c1nsc(C(=O)N(Cc2ccc(F)cc2)C(C(=O)NC2CCCC2)c2ccco2)c1N (stereo not drawn)	i	-7*	i	i	i
CCC(c1nnnn1CCc1ccccc1)N(Cc1ccco1)Cc1cc2cccc(C)c2[nH]c1=O (stereo not drawn)	i	i	i	i	11*
CCCCCCc1cc2cc(-c3nnc(-c4ccccc4O)o3)c(=O)oc2cc1O	i	i	i	i	25*
Cc1c(N)c(C(C)(C)C)cc(C(C)(C)C)c1[N+](=O)[O-]	i	-6*	i	i	i
Cc1ccccc1NC(=O)CC(O)(C(F)(F)F)C(F)(F)F	i	i	i	i	i
SMILES	TRPC6 inh	TRPC4 inh	TRPC6 activator	TRPC4 agonist	TRPC4 PAM
Cc1cccc(C(=O)NC(=S)NNC(=O)c2ccc(Cl)cc2)c1	i	i	i	i	i
CC1CC(C)CN(CCCNC(=O)c2csc3c2CCCC3)C1 (stereo not drawn)	i	i	i	82*	i
CN(C)CCCN(C(=O)c1ccc(S(=O)(=O)N2CCc3ccccc32)cc1)c1nc2ccc(F)cc2s1	i	i	i	111*	i
COc1ccc(-c2nc(CSCC(=O)NC3CCN(Cc4ccccc4)CC3)c(C)o2)cc1OC	i	i	i	116*	i
Oc1cccc(C2c3[nH]c4ccccc4c3CCN2Cc2ccc3c(c2)CCO3)c1 (stereo not drawn)	i	-6*	i	i	i
O=C(CC1C(=O)NCCN1Cc1ccc(-c2ccccc2)cc1)NCCc1ccccn1 (stereo not drawn)	i	i	i	130*	i
O=C(NCc1ccccc1)C12CN(Cc3ccccc3)CC1C(c1cccc([N+](=O)[O-])c1)=NO2 (stereo not drawn)	i	i	i	i	i
O=C1c2ccccc2C2(c3ccccc3)N1CCN2C(=O)C(Cl)(Cl)Cl (stereo not drawn)	i	i	i	i	i
Cc1nc(NCC(c2ccccc2)N(C)C)c2c(C)c(C)sc2n1 (stereo not drawn)	i	i	i	267*	i
CCn1c(N2CCN(C(=O)/C=C/c3ccccc3)CC2)nc2ccccc21	i	i	i	94*	i
Nc1nc(-c2ccc(-n3nncc3-c3ccco3)cc2)cs1	i	-5*	i	i	i
COc1ccccc1C(=O)OC1CCCN(C)C1 (stereo not drawn)	i	i	i	i	10*
Fc1ccc(C(c2nnnn2Cc2cccs2)N2CCN(C3CCCCC3)CC2)cc1 (stereo not drawn)	i	i	i	138*	i
Cn1nccc1C(=O)Oc1ccc(/C=N/NC(=O)c2ccccc2O)cc1	i	i	i	i	i
O=C(NNc1cc(C(F)(F)F)nc2ccccc12)Nc1cccc(Cl)c1	i	i	i	i	i
Oc1ccccc1/C=N/NC(=S)NC1CC2CC1C1C=CCC21 (stereo not drawn)	i	-8*	i	i	i
CCCOc1cc(C)c(S(=O)(=O)n2ccc(C)n2)cc1C	i	i	i	i	13*
COc1cccc(/C=C2\SC(=S)N(CC3CCCO3)C2=O)c1 (stereo not drawn)	i	-6*	i	i	i
O=S(=O)(c1ccccc1)c1nc(-c2cccc(Cl)c2)oc1N1CCOCC1	i	i	i	i	10*
CCOC(=O)N1CCN(S(=O)(=O)c2ccc(C(=O)NNc3nc4c(C)cc(C)cc4s3)cc2)CC1	i	i	i	i	10*
Cc1ccc2c(CN(C)Cc3cccc(Cl)c3)cc(=O)oc2c1C	i	i	i	i	11*
CCOC(=O)c1c(S(=O)(=O)NCC2CCN(Cc3cccc(F)c3)CC2)c(C)n(C)c1C	i	i	i	i	i
Cc1ccccc1N1CC(O)(c2ccccc2)[N+]2=C1SCC2 (stereo not drawn)	i	i	i	83*	i
CC(=O)c1ccc(OCC(O)CN2CCN(S(=O)(=O)c3c(C)cc(C)cc3C)CC2)cc1 (stereo not drawn)	i	i	i	i	22*
CCc1ccc(NC(=O)C2CCN(S(=O)(=O)c3cnc[nH]3)CC2)cc1	i	i	i	i	i
N#CCCn1cc(C(=O)Nc2ccc(C(=O)O)cc2)c(-c2cccc(Br)c2)n1	i	i	i	70*	i
Nc1nc(Cl)cc(N2CCC(c3cc(-c4ccc(Cl)cc4)n[nH]3)CC2)n1	i	i	i	i	i
